Screening data from PubChem BioAssay.
dFosB activator – activators of delta FosB homodimer, primary screen, biochemical, fluorescence polarization, TAMRA-CDK5 oligo, single point; Protein FosB (Mus musculus), P13346; purified delta FosB; percent of positive-control signal above neutral wells; activation, % at 25 µM; 0.99% of 340,000 active; AID 493131, 2011;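 active means mean activation above about 17%, with every replicate also reaching it, limit read from the data, passing the limit was not always enough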
Target sequence (P13346 whole entry, looked up): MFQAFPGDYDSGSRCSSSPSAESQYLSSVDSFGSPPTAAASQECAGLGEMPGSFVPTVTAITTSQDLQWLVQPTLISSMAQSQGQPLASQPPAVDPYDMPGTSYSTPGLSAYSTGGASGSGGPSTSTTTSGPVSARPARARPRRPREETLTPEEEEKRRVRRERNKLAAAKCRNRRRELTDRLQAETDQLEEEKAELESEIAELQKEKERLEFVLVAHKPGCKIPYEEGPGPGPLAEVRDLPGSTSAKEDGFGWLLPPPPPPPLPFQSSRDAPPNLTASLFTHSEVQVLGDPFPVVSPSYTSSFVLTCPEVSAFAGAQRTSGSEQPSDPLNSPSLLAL
F508del corr – F508del CFTR correction, initial screen, CFBE line, single point; AID 720511, 2013; CFBE cells, YFP halide quenching; stimulated with forskolin plus potentiator P3; % fluorescence drop versus neutral controls; 0.36% of 350,000 active; activity (quench increase), % at 7.58 µM;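 active means mean added fluorescence quench of at least 8% versus neutral control, with both replicates also reaching 8%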;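 further: cells transiently co-express mutant CFTR-F508del with the halide-sensitive YFP; corrector assay measuring rescue of mutant channel to the surface after 24 h compound exposure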
FGF22 binding – binders of human FGF22 protein, primary screen, FGF22 synaptogenesis inhibitor project, biophysical, thermal shift, single point | 1.5% of 340,000 active | recombinant FGF22 thermal shift, SYPRO orange fluorescence; percent of sucrose octasulfate shift, DMSO zero | Fibroblast growth factor 22 (Homo sapiens), Q9HCT0 | activity (Tm shift, normalised), % at 9.99 µM;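 active means mean Tm shift, scaled 0 neutral to 100 positive control, at about 1.3% or above, every replicate too, limit read from the data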
Target sequence (Q9HCT0 whole entry, looked up): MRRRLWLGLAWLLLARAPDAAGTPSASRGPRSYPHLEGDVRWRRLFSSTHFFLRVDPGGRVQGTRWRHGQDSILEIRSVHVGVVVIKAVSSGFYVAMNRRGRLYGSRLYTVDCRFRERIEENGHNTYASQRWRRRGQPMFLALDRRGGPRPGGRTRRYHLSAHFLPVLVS
S100A4 inh HTS – inhibitors of S100A4-myosin IIA peptide binding, primary screen, biochemical, fluorescence polarization, TAMRA-MyoIIA peptide; inhibition, % at 10.7 µM; Protein S100-A4 (Homo sapiens), P26447; AID 652163, 2013; 0.14% of 360,000 active;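 active means mean inhibition of at least 70% across replicates, with every replicate also reaching that level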
Target sequence (P26447 whole entry, looked up): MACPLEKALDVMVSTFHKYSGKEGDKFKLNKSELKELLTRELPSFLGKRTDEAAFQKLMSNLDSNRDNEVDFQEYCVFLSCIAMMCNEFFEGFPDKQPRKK
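Material: S100A4 monomer (human). Medium: Calcium-containing HEPES buffer, pH 7.2. Probe or stimulus: labelled myosin peptide probe, 5 nM. Compound dosing: one concentration per compound. Timing: polarization read 5 min after assay mix addition, stable 5–60 min. Benchmarks: DMSO as neutral control, TFP as positive control.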
Numbers without * were called inactive. An excerpt weighted towards active compounds, which were near 2.2% of everything screened.

What do the screens show for `COCC#Cc1ccc([C@@H]2[C@@H](CO)N3C(=O)CN(C(=O)CN4CCOCC4)C[C@@H]23)cc1`?
F508del corr: 2.9; S100A4 inh HTS: -4.3

Results for C[C@H](NC(=O)c1nc[nH]c1C(=O)NC[C@@H](C)O)c1ccccc1 ?
F508del corr: -1.1; FGF22 binding: 43.3*; S100A4 inh HTS: -1.7

How did Cc1noc(C)c1S(=O)(=O)Nc1ccc2c(c1)C(=O)N([C@H](C)CO)C[C@H](C)[C@H](CN(C)C(=O)NC(C)C)OCCCC[C@H](C)O2 do in these assays?
F508del corr: 0.5; FGF22 binding: -0.2; S100A4 inh HTS: 6.4

How did NC(=O)C1CCN(C(=O)CN(c2ccc3c(c2)OCCO3)S(=O)(=O)c2ccccc2)CC1 do in these assays?
dFosB activator: 1.7; F508del corr: -1.0; FGF22 binding: -0.2; S100A4 inh HTS: -13.1

What do the screens show for `Cc1sc(NC(=O)Cn2cnnn2)nc1-c1ccc(Cl)cc1`?
dFosB activator: -1.2; F508del corr: 1.3; FGF22 binding: 43.0*; S100A4 inh HTS: -2.5

Results for O=[N+]([O-])c1cccc(-c2nnc(CNC3CC3)o2)c1 ?
dFosB activator: -6.4; F508del corr: -0.6; FGF22 binding: 0.8; S100A4 inh HTS: -6.5

What do the screens show for `CCCCN1C(=O)C(CC(=O)NCc2ccco2)CC(C(=O)N(CC)CC)=C1C` (configuration not stated)?
F508del corr: -1.0; FGF22 binding: 43.4*; S100A4 inh HTS: -1.4

How did Cc1c(Cl)cnc(NC(=O)COC(=O)CCC(=O)c2cccs2)c1Cl do in these assays?
dFosB activator: -3.4; F508del corr: 0.3; FGF22 binding: 43.2*; S100A4 inh HTS: 1.7

How did CSc1ccc(-c2nc(O)c3cnccn23)cc1 do in these assays?
dFosB activator: -0.8; F508del corr: -1.5; FGF22 binding: 0.2; S100A4 inh HTS: -2.5

Results for COC(=O)Cc1[nH]n(-c2nc3ccccc3s2)c(=O)c1C(C)=Nc1ccc(C)cc1 ?
dFosB activator: -2.0; F508del corr: -2.7; FGF22 binding: 2.5*; S100A4 inh HTS: -15.1

How did Cc1ccc(NC(=O)c2ccc(-c3nn(C)c(=O)c4ccccc34)cc2)cc1 do in these assays?
dFosB activator: 5.1; S100A4 inh HTS: 25.4

What do the screens show for `C[C@@H]1CCCCO[C@H](CN(C)C(=O)c2ccncc2)[C@H](C)CN([C@H](C)CO)C(=O)c2cc(NS(=O)(=O)c3cn(C)cn3)ccc2O1`?
F508del corr: -3.2; FGF22 binding: 1.7*; S100A4 inh HTS: -4.3

How did CC(=NNC(=S)N1CC2CCC(CC2)C1)c1cnccn1 do in these assays?
dFosB activator: -1.1; F508del corr: 10.7*; FGF22 binding: 0.0; S100A4 inh HTS: -0.3

Results for CCN1CCN(Cc2oc(CO)cc(=O)c2O)CC1 ?
dFosB activator: 7.1

Results for C[C@@H]1CN([C@@H](C)CO)C(=O)c2cc(NC(=O)C3CCCCC3)ccc2O[C@@H](C)CCCCO[C@H]1CN(C)C(=O)c1ccccc1 ?
F508del corr: -2.6; FGF22 binding: 28.8*; S100A4 inh HTS: -29.4

What do the screens show for `CC(C)c1onc(C(=O)N2CCN(C(c3ccccc3)c3ccccc3)CC2)c1[N+](=O)[O-]`?
dFosB activator: 4.3; F508del corr: -3.2; FGF22 binding: -0.1; S100A4 inh HTS: -4.5

What do the screens show for `O=C(N/N=C/c1cccs1)c1cccc(NC(=O)c2ccccc2Cl)c1`?
dFosB activator: -10.6; F508del corr: 9.5*; FGF22 binding: 0.8; S100A4 inh HTS: 11.9

How did C/C=C/c1ccc2c(c1)O[C@H](CN(C)C(=O)CN(C)C)[C@@H](C)CN([C@H](C)CO)S2(=O)=O do in these assays?
F508del corr: -3.5; FGF22 binding: 0.0; S100A4 inh HTS: -0.7

What do the screens show for `CCC(=O)N1[C@@H](CO)[C@H](c2ccc(C3=CCCC3)cc2)[C@@H]1CNC(=O)CN(C)C`?
F508del corr: -0.5

What do the screens show for `CCN1CCN(c2ccc(NC(=O)c3ccc(Br)o3)cc2)CC1`?
dFosB activator: 1.4; F508del corr: 2.9; FGF22 binding: 0.0; S100A4 inh HTS: -8.0

How did O=C(OCC(=O)N1CCc2ccccc21)c1nc(Cl)ccc1Cl do in these assays?
dFosB activator: -9.3; F508del corr: -0.4; FGF22 binding: 44.3*; S100A4 inh HTS: -5.3

Results for COc1cc(C)c(C(=O)Oc2cc(C)c(C(=O)O)c(O)c2C)c(O)c1C ?
dFosB activator: -7.8; F508del corr: -0.7; FGF22 binding: 1.6*; S100A4 inh HTS: -8.7

What do the screens show for `CCCOc1ccc(C(=O)CCCC(=O)c2ccc(OCCC)cc2)cc1`?
dFosB activator: -0.9; F508del corr: 8.3*; FGF22 binding: 0.2; S100A4 inh HTS: -5.4

Results for O=C(c1cc([N+](=O)[O-])cc([N+](=O)[O-])c1)N1CCCc2ccccc21 ?
dFosB activator: 0.1; F508del corr: -3.7; FGF22 binding: 43.1*; S100A4 inh HTS: 2.4

Results for O=C(C[C@@H]1CC[C@@H]2[C@H](COC[C@H](O)CN2C(=O)c2ccc3c(c2)OCO3)O1)NCCN1CCCC1 ?
F508del corr: 0.0; FGF22 binding: -0.1; S100A4 inh HTS: -58.8

How did CCc1cc(CNC(=O)CC2C(=O)NCCN2Cc2cccc(OC)c2)on1 (configuration not stated) do in these assays?
dFosB activator: -2.1; F508del corr: 4.0; FGF22 binding: 44.2*; S100A4 inh HTS: 0.6

What do the screens show for `O=C1C=CCC(/C=C/c2ccccc2)O1` (configuration not stated)?
F508del corr: 14.9*; FGF22 binding: 43.7*; S100A4 inh HTS: 0.1

Results for COc1ccc(CN(C)C[C@@H]2OCCCC[C@@H](C)Oc3ccc(NC(=O)c4ccncc4)cc3C(=O)N([C@@H](C)CO)C[C@@H]2C)cc1 ?
F508del corr: 0.0; FGF22 binding: -0.2; S100A4 inh HTS: -14.9

What do the screens show for `Cc1ccc(-n2nc3c(=O)n(CC(=O)NCc4ccccn4)nc(C)c3c2C)cc1`?
dFosB activator: -14.6; F508del corr: 0.3; FGF22 binding: -0.2; S100A4 inh HTS: 0.6

How did COc1cccc(NC(=O)N(C)C[C@@H]2Oc3ncc(C#Cc4ccc(F)cc4)cc3C(=O)N([C@@H](C)CO)C[C@H]2C)c1 do in these assays?
F508del corr: 1.2; FGF22 binding: -0.7; S100A4 inh HTS: 35.1

What do the screens show for `CCCCC(C(=O)NC1CCCC1)N(C(=O)c1snc(C(N)=O)c1N)c1ccc(OCC)cc1` (configuration not stated)?
dFosB activator: -8.8; F508del corr: 2.6; FGF22 binding: -0.3; S100A4 inh HTS: -1.1

How did COc1cccc(NC(=O)c2ccc3c(c2)OCO3)c1 do in these assays?
dFosB activator: 1.0; F508del corr: -4.4; FGF22 binding: -0.1; S100A4 inh HTS: 10.6

Results for COc1cc(-c2cc(=O)c3ccc(O)cc3o2)cc(OC)c1OC ?
F508del corr: 1.3; FGF22 binding: -0.2; S100A4 inh HTS: 4.9

How did Cc1ccc(NC(=S)NN2CCN(C)CC2)c(C)c1 do in these assays?
dFosB activator: -1.2; F508del corr: 0.7; FGF22 binding: 43.4*; S100A4 inh HTS: 1.0
